These results are taken from ChEMBL document CHEMBL1154160, “Synthesis, antiviral activity, and stability of nucleoside analogs containing tricyclic bases” (Eur J Med Chem, 2009).

The subject of data set [1] is Human alphaherpesvirus 1. Put plainly: Antiviral activity against HSV1 F in african green monkey Vero cells by plaque reduction assay. It counts as functional, organism-based. The conditions noted are these: Human alphaherpesvirus 1, strain F.
Data set [2] concerns Hepatitis C virus. Description: Antiviral activity against HCV in human Huh7 cells by RNA replicon assay. The data set is classed as functional, organism-based, Hepacivirus hominis. To be noted: Huh-7. Background: Replicon systems follow genome replication, usually without infectious particles.
Data set [3] concerns PBMC. Description: (§1) Cytotoxicity against human PBMC cells. The conditions noted are these: pbmc. The data set is classed as cell-based.
Data set [4] deals with CCRF-CEM. Put plainly: (§2) Cytotoxicity against human CEM cells. The conditions noted are these: ccrf-cem. The data set is classed as cell-based.
Data set [5] concerns Vero. Description: (§3) Cytotoxicity against african green monkey Vero cells. The data set is classed as cell-based. To be noted: chlorocebus sabaeus, vero.
Data set [6] can be described thus: Stability in water assessed as half life. The data set is classed as physicochemical. The conditions noted are these: buffer. An outline of the steps:
(§4)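 Analogs were diluted from a freshly made stock into water and into methanol, with one half held at room temperature and the other at 4°C. Samples were injected at intervals: every 15 min for 2 hr, then hourly, daily and weekly. LC-MS/MS used a C18 column at 30°C with a formate pH 3 (or water)/methanol gradient, ESI-positive SRM. Released guanine-analog was quantified against 10–1000 nM standard curves.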

Data set [7] in a line: Stability in methanol assessed as 3'-azido-3'-deoxyguanosine levels after 72 hrs. The data set is classed as physicochemical. An outline of the steps:
as §4

Data set [8] has as its system Human immunodeficiency virus. Description: Antiviral activity against HIV in human PBM cells. To be noted: Human immunodeficiency virus 1, PBMC.
A short description of data set [9]: as §1. It counts as cell-based. The conditions noted are these: PBMC cells.
A short description of data set [10]: as §2. It counts as cell-based, CCRF-CEM. To be noted: CEM (CCRF-CEM) cells.
A short description of data set [11]: as §3. The conditions noted are these: chlorocebus sabaeus, Vero cells. The data set is classed as cell-based.

For orientation: EC50 means the concentration that produces a half-maximal response. By EC90 is commonly meant the concentration at which the effect reaches the 90% level. The CC50 is the concentration at which the toxic effect on the cells reaches its halfway point.

For the molecule `COc1ccc(-c2cn3c(O)c4ncn(COCCO)c4nc3n2)cc1`, in [1], the response was half-maximal at 12.2 µM (EC50) and it took 23.7 µM to reach the 90% level (EC90).
Consider `CCN(CC)c1ccc(-c2cn3c(=O)c4ncn([C@H]5C[C@H](N=[N+]=[N-])[C@@H](CO)O5)c4nc3[nH]2)cc1`, for which the EC50 in [2] was greater than 10 µM; in data set [8] it was 0.04 µM. Further, the EC90 in data set [2] was greater than 10 µM; in [8], 0.34 µM. Moreover, the values for the CC50 in [3], in data set [4] and in [5] were greater than 100 µM, 14.1 µM and 72.8 µM, respectively. In addition, the t1/2 in data set [6] is 25 min. Also, in data set [7], the Activity amounted to 1%.
On to `CCc1cn2c(=O)c3ncn([C@@H]4O[C@H](CO)[C@@H](O)[C@@]4(C)O)c3nc2[nH]1`, for which the results for the EC50 in data set [2] and in [8] were greater than 10 µM and greater than 100 µM, respectively. For the same molecule, the values for the EC90 in [2] and in data set [8] were greater than 10 µM and greater than 100 µM, respectively. The CC50 in data set [9], in [10] and in [11] was greater than 100 µM in each case.
As for `COc1ccc(-c2cn3c(=O)c4ncn([C@@H]5O[C@H](CO)[C@@H](O)[C@@]5(C)O)c4nc3[nH]2)cc1`, the figures for the EC50 in data set [2] and in [8] were no less than 10 µM and greater than 100 µM, respectively. The EC90 in [2] was greater than 10 µM; in [8], greater than 100 µM. Moreover, the CC50 in data set [3], in [4] and in data set [5] was greater than 100 µM in each case.
As for `C[C@@]1(O)[C@H](O)[C@@H](CO)O[C@H]1n1cnc2c(=O)n3cc(-c4ccsc4)[nH]c3nc21`, the results for the EC50 in data set [2] and in data set [8] were no less than 10 µM and greater than 100 µM, respectively. For the same molecule, the 90% effect concentration (EC90) in data set [2] was greater than 10 µM; in data set [8], greater than 100 µM. In addition, the CC50 in data set [3], in [4] and in data set [5] was greater than 100 µM each time.
Regarding `C[C@@]1(O)[C@H](O)[C@@H](CO)O[C@H]1n1cnc2c(=O)[nH]c(N)nc21` [2'-B-METHYL-GUANOSINE], the EC50 in [2] is 2.3 µM; in data set [8], greater than 100 µM. For the same molecule, the EC90 in [2] was 7.8 µM; in data set [8] it was greater than 100 µM. In addition, the CC50 in data set [9], in [10] and in [11] was greater than 100 µM throughout.
Consider `Nc1nc2c(ncn2[C@H]2C=C[C@@H](CO)C2)c(=O)[nH]1` [CARBOVIR], for which the concentration giving a half-maximal response (EC50) in data set [2] was greater than 10 µM; in data set [8], 0.043 µM. Moreover, the concentration for an effect of 90% (EC90) in data set [2] was greater than 10 µM; in data set [8], 0.29 µM. Besides, the 50% cytotoxic concentration (CC50) in [3] was 7 µM; in [4] it was greater than 100 µM; in data set [5] it was greater than 100 µM.
